Source: ChEMBL document CHEMBL4024790 (J Med Chem, 2018)
Calls of active or inactive are those of the source. No cut-off for these calls is given here.

Key:
[1] = Drug metabolism in dog hepatocytes assessed as 3-(7-methyl-5-(1-methyl-5-(5-(trifluoromethyl)pyridin-2-yl)-1H-pyrazol-4-yl)imidazo[1,5-f][1,2,4]triazin-4-ylamino)propanoic acid formation at 1 to 50 uM after 1 hr by LC-MS/MS analysis; format: ADME, cell-based, Canis lupus familiaris, Hepatocyte
Procedure, shortened: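 Rat, dog or human liver microsomes or hepatocytes (P450 0.35–0.5 µM final) incubated with compound at 1, 10 or 50 µM in 100 mM phosphate buffer with 1 mM NADP regenerating system, 37°C for 1 h; quenched with 4 volumes acetonitrile, centrifuged, supernatant evaporated, reconstituted in 5% aqueous acetonitrile and analysed by reversed-phase LC.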

Mus musculus [2] = organism: Mus musculus; assay: Increase in cGMP level in CD-1 mouse brain striatum assessed per nM of unbound brain concentration by immunoassay; format: functional
Procedure, shortened: (§1)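 CD-1 mice given compound; brains fixed by focused microwave irradiation, and cortex, striatum and hippocampus dissected and homogenized in 0.5 N HCl, then centrifuged. cGMP in the supernatant measured by enzyme immunoassay. Unbound brain concentration taken from satellite animals. Dose-response and time-course data combined, and a linear Cbu–cGMP model fitted. The Cbu E50 is the projected Cbu giving a 50% rise in cGMP. Statistics by one-way ANOVA with Fisher's PLSD, p<0.05.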

Aldehyde oxidase = molecular target: T1, Aldehyde oxidase (Homo sapiens, UniProt Q06278); assay: Drug metabolism assessed as aldehyde oxidase (unknown origin)-mediated metabolite formation; format: ADME
T1 sequence (Q06278 whole entry): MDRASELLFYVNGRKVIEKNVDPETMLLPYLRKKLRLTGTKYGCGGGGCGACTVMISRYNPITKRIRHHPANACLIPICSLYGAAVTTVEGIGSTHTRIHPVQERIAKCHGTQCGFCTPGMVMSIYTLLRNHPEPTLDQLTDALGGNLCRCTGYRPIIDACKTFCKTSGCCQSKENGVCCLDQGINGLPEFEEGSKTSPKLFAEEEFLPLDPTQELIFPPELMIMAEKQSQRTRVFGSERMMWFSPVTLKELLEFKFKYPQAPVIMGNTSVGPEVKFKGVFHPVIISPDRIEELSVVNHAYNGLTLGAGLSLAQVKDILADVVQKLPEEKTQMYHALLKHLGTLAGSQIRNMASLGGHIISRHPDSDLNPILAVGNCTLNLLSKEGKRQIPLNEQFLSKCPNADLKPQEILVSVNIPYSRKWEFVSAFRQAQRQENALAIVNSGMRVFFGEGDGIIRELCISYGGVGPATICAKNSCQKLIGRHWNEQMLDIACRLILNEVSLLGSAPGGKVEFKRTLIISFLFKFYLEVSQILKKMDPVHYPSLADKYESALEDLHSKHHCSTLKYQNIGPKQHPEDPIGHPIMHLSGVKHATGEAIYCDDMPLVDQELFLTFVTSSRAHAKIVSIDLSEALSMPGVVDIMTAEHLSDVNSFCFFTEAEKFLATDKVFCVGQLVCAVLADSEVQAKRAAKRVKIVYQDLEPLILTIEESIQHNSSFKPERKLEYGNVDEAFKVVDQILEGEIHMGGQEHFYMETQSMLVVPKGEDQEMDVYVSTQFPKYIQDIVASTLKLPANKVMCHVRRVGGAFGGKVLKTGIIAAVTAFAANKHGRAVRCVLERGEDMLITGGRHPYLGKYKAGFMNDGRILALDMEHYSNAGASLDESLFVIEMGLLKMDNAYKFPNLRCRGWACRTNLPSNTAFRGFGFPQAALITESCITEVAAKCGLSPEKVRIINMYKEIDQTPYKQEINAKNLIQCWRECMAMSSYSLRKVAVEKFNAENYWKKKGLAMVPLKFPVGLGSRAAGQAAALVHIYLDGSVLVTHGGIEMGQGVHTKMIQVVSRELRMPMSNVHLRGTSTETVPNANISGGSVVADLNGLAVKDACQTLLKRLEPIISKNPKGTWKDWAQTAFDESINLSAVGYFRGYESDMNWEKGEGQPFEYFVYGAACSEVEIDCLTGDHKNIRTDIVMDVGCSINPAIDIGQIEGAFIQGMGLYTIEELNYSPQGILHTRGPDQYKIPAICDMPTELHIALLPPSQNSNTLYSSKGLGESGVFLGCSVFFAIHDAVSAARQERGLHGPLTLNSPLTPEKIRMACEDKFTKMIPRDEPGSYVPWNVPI

Canis familiaris = assay: Cardiotoxicity in dog up to 15 mg/kg/day, po for 14 days by microscopic method; format: toxicity, organism-based, Canis lupus familiaris; conditions: in vivo, 336 h
Mus musculus [3] = organism: Mus musculus; assay: Increase in cGMP level in CD-1 mouse brain striatum assessed as unbound brain concentration required to show the effect by immunoassay; format: functional; procedure, shortened: as §1
Rattus norvegicus [4] = assay: Reversal of ketamine-induced working memory deficit in Long Evans rat assessed as unbound brain concentration required to show effect at 0.1 mg/kg, sc by radial arm maze assay; format: functional, organism-based
Procedure, shortened: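 Rats trained in a radial arm maze working-memory task, with deficit induced by ketamine. Compound dosed sc; errors compared with vehicle + ketamine. N = 20–23 per group, Hochberg test. Cbu at the tested doses estimated from satellite pharmacokinetic animals.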

Cytochrome P450 2C9 = Cytochrome P450 2C9 (Homo sapiens, UniProt P11712); assay: Time-dependant inhibition of recombinant human CYP2C9; format: ADME; conditions: recombinant enzyme
Sequence of Cytochrome P450 2C9 (P11712 whole entry): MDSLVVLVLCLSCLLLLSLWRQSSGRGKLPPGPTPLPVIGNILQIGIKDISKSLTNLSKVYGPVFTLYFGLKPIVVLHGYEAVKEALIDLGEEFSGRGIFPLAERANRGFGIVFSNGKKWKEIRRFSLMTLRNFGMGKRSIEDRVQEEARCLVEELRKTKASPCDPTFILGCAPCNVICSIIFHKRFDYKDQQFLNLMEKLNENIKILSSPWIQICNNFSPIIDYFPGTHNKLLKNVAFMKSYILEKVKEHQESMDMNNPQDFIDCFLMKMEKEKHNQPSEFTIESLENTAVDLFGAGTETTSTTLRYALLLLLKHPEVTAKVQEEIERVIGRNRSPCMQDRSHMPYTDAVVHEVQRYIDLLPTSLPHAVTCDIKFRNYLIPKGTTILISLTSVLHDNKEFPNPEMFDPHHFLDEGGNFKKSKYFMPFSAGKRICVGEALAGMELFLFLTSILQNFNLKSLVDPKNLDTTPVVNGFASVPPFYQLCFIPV

Rattus norvegicus [5] = organism: Rattus norvegicus; assay: Toxicity in rat assessed as effect on vasculature up to 1 month by microscopic method; conditions: in vivo
Mus musculus [6] = organism: Mus musculus; assay: Increase in cGMP level in CD-1 mouse brain cortex assessed as unbound brain concentration required to show the effect by immunoassay; format: functional
Procedure, shortened: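 CD-1 mice dosed SC (solution in 20% SBE-β-CD with 2 molar equivalents 1N HCl, 1 mL/kg); euthanized by focused microwave irradiation of brain; cortex, striatum, hippocampus homogenized in 0.5 N HCl, centrifuged; cyclic nucleotides in supernatant by enzyme immunoassay. Unbound brain exposure from satellite animals; dose-response and time-course data combined with linear model; one-way ANOVA with Fisher's PLSD.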

Rattus norvegicus [7] = assay: Effect on spontaneous locomotor activity in Long Evans rat at 0.32 to 3.2 mg/kg, sc; format: ADME, organism-based; conditions: in vivo
Procedure, shortened: (§2)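 Rats dosed SC at 0.32, 1.0 and 3.2 mg/kg; conditioned avoidance responding also run in combination with risperidone 0.032 mg/kg.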

[8] = Cmax in Wistar Han rat at 5 mg/kg, po administered via gavage by LC-MS/MS analysis; format: ADME, organism-based; set-up: dose 5 mg/kg, route oral; conditions: in vivo
[9] = Cmax in beagle dog at 5 mg/kg, po administered via gavage by LC-MS/MS analysis; format: ADME, organism-based, Canis lupus familiaris; set-up: dose 5 mg/kg, route oral; conditions: in vivo
Rattus norvegicus [10] = assay: Effect on risperidone-induced antipsychotic activity in Long Evans rat at 0.32 to 3.2 mg/kg, sc by conditioned avoidance responding assay; format: functional, organism-based; procedure, shortened: as §2
Brain = assay: Drug uptake in rat brain at 5 to 250 mg/kg/day, po up to 15 days by microscopic method; format: ADME, organism-based; conditions: in vivo, 360 h
Procedure, shortened: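 Exploratory rat toxicity study, oral dosing at 5, 50 and 250 mg/kg/day for up to 15 days, with microscopic examination of heart and vasculature and measurement of plasma and brain exposure.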

Rattus norvegicus [11] = assay: Reversal of MK-801-induced disruption of low frequency cortical delta oscillation in Sprague-Dawley rat brain at 0.03 mg/kg, iv measured up to 55 mins by electrophysiology method; format: functional, organism-based

Structure (SMILES): Cc1nc(-c2cnn(C)c2-c2ccc(C(F)(F)F)cn2)c2c(N3CCC3)ncnn12 [PF-05180999]
- Drug metabolism [1]: Metabolite_Detected
- Activity (Mus musculus [2]): 0.51%
- Drug metabolism (Aldehyde oxidase): Metabolite_Notdetected
- Activity (Canis familiaris): Non-Toxic
- fEC50 (Mus musculus [3]): 98 nM
- Drug uptake(free) (Rattus norvegicus [4]): 3.1 nM
- TDI (Cytochrome P450 2C9): Not Active
- Activity (Rattus norvegicus [5]): Non-Toxic
- fEC50 (Mus musculus [6]): 79.4 nM
- Activity (Rattus norvegicus [7]): Non-Toxic
- Cmax [8]: 363 ng/mL
- Cmax [9]: 1770 ng/mL
- Activity (Rattus norvegicus [10]): inactive
- Drug uptake (Brain): Active
- Activity (Rattus norvegicus [11]): inactive
